Experimental data taken from ChEMBL document CHEMBL2380272, “Biological evaluation of bisbenzaldehydes against four Mycobacterium species” (Eur J Med Chem, 2013).
≈ marks a conversion by molar mass, not a printed value.

Assays:
[1] = Antimycobacterial activity against Mycobacterium avium subsp. avium ATCC 15769 assessed as growth inhibition after 6 days by luciferase reporter gene assay; assay type: functional; details: ATCC 15769, 144 h
Outline: (§1)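 Mycobacteria carrying the pSMT1 luciferase reporter plasmid. Compounds came from 10 mM DMSO stocks and were serially diluted in 7H9 + 10% FCS. Thawed bacteria were filtered, recovered 1 h at 37 °C, then added at 50 000 RLU/mL. After 6 days of culture, light was read for 10 s after adding 1% n-decanal. Triplicates were run, and MIC50 was the concentration giving 50% growth inhibition.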

[2] = Potency index, ratio of MIC50 for Mycobacterium avium subsp. paratuberculosis ATCC 19698 to MIC50 for Mycobacterium bovis AN5; assay type: functional
Salmonella typhimurium [3] = assay: Genotoxicity in recombinant Salmonella typhimurium TA104 expressing Vibrio fisheri luxabcd genes under transcriptional control of recN2-4 promoter assessed as concentration required to cause DNA damage measured every 5 mins for 4 hrs by vitotox assay in presence of S9 fraction; assay type: toxicity, organism-based; details: salmonella enterica subsp. enterica serovar typhimurium, s9, 4 h
Outline: (§2)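 VITOTOX genox strain TA104 recN2-4 (recN promoter driving lux). Grown 16 h at 36 °C in poor LB, diluted 125-fold and shaken 1 h, then diluted 10-fold; rat aroclor S9 added for +S9 runs. Incubated at 30 °C with light read every 5 min for 4 h. Signal/noise = exposed over unexposed light. Highest concentration tested 10 µM.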

[4] = system: Mycobacterium avium subsp. paratuberculosis; assay: Antimycobacterial activity against Mycobacterium avium subsp. paratuberculosis ATCC 19698 assessed as growth inhibition after 6 days by luciferase reporter gene assay; assay type: functional; details: ATCC 19698, 144 h; outline: as §1
[5] = system: Mycobacterium tuberculosis; assay: Antimycobacterial activity against Mycobacterium tuberculosis H37Rv ATCC 27294 assessed as growth inhibition after 6 days by luciferase reporter gene assay; assay type: functional; details: H37Rv ATCC 27294, 144 h; outline: as §1
[6] = system: Mycobacterium tuberculosis; assay: Antimycobacterial activity against Mycobacterium tuberculosis H37Rv infected in mouse J774.A1 cells at 1 MOI assessed as intracellular bacterial growth inhibition at 0.1 uM after 1 hr by luciferase reporter gene assay relative to control; assay type: functional; details: J774.A1, 1 h, read-out: GI
Salmonella typhimurium [7] = assay: Toxicity in recombinant Salmonella typhimurium TA104 expressing luxabcd genes under transcriptional control of constitutive pr1 promoter assessed as concentration required to reduce cell viability measured every 5 mins for 4 hrs by vitotox assay in absence of S9 fraction; assay type: organism-based; details: salmonella enterica subsp. enterica serovar typhimurium
Outline: (§3)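 Cytox strain TA104 pr1 (constitutive promoter driving lux), run alongside the genox strain. Grown in poor LB at 36 °C for 16 h, diluted 125-fold and shaken 1 h, then diluted 10-fold, with or without aroclor-rat S9. Luminescence read at 30 °C every 5 min over 4 h; a drop in light signal indicates reduced viability. Top concentration 10 µM.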

[8] = system: Mycobacterium tuberculosis; assay: Antimycobacterial activity against Mycobacterium tuberculosis H37Rv infected in mouse J774.A1 cells at 1 MOI assessed as intracellular bacterial growth inhibition at 1 uM after 1 hr by luciferase reporter gene assay relative to control; assay type: functional; details: J774.A1, 1 h, read-out: GI
Mycobacterium ulcerans = assay: Antimycobacterial activity against Mycobacterium ulcerans 1615 assessed as growth inhibition after 6 days by luciferase reporter gene assay; assay type: functional; details: Mycobacterium ulcerans, 1615, 144 h
Outline: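 M. ulcerans 1615 carrying pSMT1 luciferase reporter plasmid, stock grown as surface pellicle on Sauton medium, cultured at 32 °C. Serial compound dilutions in 7H9 + 10% FCS from 10 mM DMSO stocks, tested in triplicate. Filtered bacteria added at 50 000 RLU/mL. After 6 days, wells collected and washed with PBS, 1% n-decanal in ethanol added, light read over 10 s. MIC50 = concentration giving 50% inhibition versus untreated.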

Salmonella typhimurium [9] = assay: Genotoxicity in recombinant Salmonella typhimurium TA104 expressing Vibrio fisheri luxabcd genes under transcriptional control of recN2-4 promoter assessed as concentration required to cause DNA damage measured every 5 mins for 4 hrs by vitotox assay in absence of S9 fraction; assay type: toxicity, organism-based; details: salmonella enterica subsp. enterica serovar typhimurium; outline: as §2
[10] = Genotoxicity in human HepG2/C3A cells assessed as DNA fragmentation at 0.3 uM after 24 hrs by alkaline comet assay (reference value: 6.65%); assay type: toxicity, cell-based
Outline: (§4)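 Alkaline comet assay. C3A cells, 40,000/well, recovered overnight, then exposed 24 h at 37 °C, 5% CO2 to 0.1–10 µM final, diluted in DMEM + 10% FCS from 1 mM DMSO stock. Cells embedded in low-melting agarose, lysed 1 h, denatured 40 min at pH > 13, electrophoresed 20 min at 300 mA, about 17 °C. Gel red stain, % tail DNA scored by fluorescence microscopy. EMS 0.5 and 0.75 mM as positive control. Mann–Whitney U test.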

[11] = system: Mycobacterium tuberculosis; assay: Antimycobacterial activity against Mycobacterium tuberculosis H37Rv ATCC 27294 assessed as growth inhibition at 1 uM after 6 days by luciferase reporter gene assay relative to control; assay type: functional; details: H37Rv ATCC 27294, 144 h, read-out: GI
Outline: (§5)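 Luminescent M. tb H37Rv (hsp60-driven luciferase) in 7H9 + 10% FCS was seeded at 50 000 RLU/mL. Compounds were tested at 10, 1 and 0.1 µM from 10 mM DMSO stocks. After 6 days, luminescence was read with 1% n-decanal. Growth inhibition (%) was expressed against untreated culture, with triplicates.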

[12] = Genotoxicity in human HepG2/C3A cells assessed as DNA fragmentation at 0.1 uM after 24 hrs by alkaline comet assay (reference value: 6.65%); assay type: toxicity, cell-based; outline: as §4
[13] = Cytotoxicity against human HepG2/C3A cells assessed as cell viability at 180 uM after 24 hrs by neutral red uptake assay relative to control; assay type: cell-based; details: read-out: Activity
Outline: (§6)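 C3A cells grown in DMEM + 10% FCS, 40 000 cells/well, recovered overnight at 37 °C, 5% CO2. Exposed 24 h to serial dilutions in DMEM + 10% FCS from 18 mM DMSO stocks, DMSO limited to 1%. Neutral red added for 3 h, cells washed, dye extracted with ethanol/acetic acid (50%/1%), OD read at 540 nm with 620 nm reference. Viability expressed as % of untreated cells.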

[14] = Cytotoxicity against human HepG2/C3A cells assessed as cell viability at 60 uM after 24 hrs by neutral red uptake assay relative to control; assay type: cell-based; details: read-out: Activity; outline: as §6
[15] = system: Mycobacterium tuberculosis; assay: Antimycobacterial activity against Mycobacterium tuberculosis H37Rv ATCC 27294 assessed as growth inhibition at 0.1 uM after 6 days by luciferase reporter gene assay relative to control; assay type: functional; details: H37Rv ATCC 27294, 144 h, read-out: GI; outline: as §5
[16] = Genotoxicity in human HepG2/C3A cells assessed as DNA fragmentation at 3 uM after 24 hrs by alkaline comet assay (reference value: 6.65%); assay type: toxicity, cell-based; outline: as §4
[17] = Selectivity index, ratio of NI50 for human HepG2/C3A cells to MIC50 for Mycobacterium tuberculosis H37Rv ATCC 27294; assay type: functional
[18] = Toxicity in recombinant Salmonella typhimurium TA104 expressing luxabcd genes under transcriptional control of constitutive pr1 promoter assessed as concentration required to reduce cell viability measured every 5 mins for 4 hrs by vitotox assay in presence of S9 fraction; assay type: organism-based; details: salmonella enterica subsp. enterica serovar typhimurium; read-out: Activity; outline: as §3
[19] = Genotoxicity in human HepG2/C3A cells assessed as DNA fragmentation at 10 uM after 24 hrs by alkaline comet assay (reference value: 6.65%); assay type: toxicity, cell-based; outline: as §4
[20] = Potency index, ratio of MIC50 for Mycobacterium avium subsp. avium ATCC 15769 to MIC50 for Mycobacterium bovis AN5; assay type: functional
[21] = system: Mycobacterium tuberculosis; assay: Antimycobacterial activity against Mycobacterium tuberculosis H37Rv ATCC 27294 assessed as growth inhibition at 10 uM after 6 days by luciferase reporter gene assay relative to control; assay type: functional; details: H37Rv ATCC 27294, 144 h, read-out: GI; outline: as §5
[22] = Genotoxicity in human HepG2/C3A cells assessed as DNA fragmentation at 1 uM after 24 hrs by alkaline comet assay (reference value: 6.65%); assay type: toxicity, cell-based; outline: as §4
[23] = system: Mycobacterium tuberculosis; assay: Antimycobacterial activity against Mycobacterium tuberculosis H37Rv infected in mouse J774.A1 cells at 1 MOI assessed as intracellular bacterial growth inhibition at 10 uM after 1 hr by luciferase reporter gene assay relative to control; assay type: functional; details: J774.A1, 1 h, read-out: GI
[24] = Cytotoxicity against human HepG2/C3A cells assessed as cell viability at 120 uM after 24 hrs by neutral red uptake assay relative to control; assay type: cell-based; details: read-out: Activity; outline: as §6

O=Cc1ccc(OCCCCCCCCCCCCOc2ccc(C=O)cc2)cc1
MIC50 [1]: 5.01 µM (≈ 2.06 µg/mL) | Ratio [2]: 5 | Activity (Salmonella typhimurium [3]): > 10 µM | MIC50 [4]: 4.75 µM (≈ 1.95 µg/mL) | MIC50 [5]: 0.52 µM (≈ 0.213 µg/mL) | intracellular bacterial growth inhibition at 0.1 µM [6]: 13.5% | Activity (Salmonella typhimurium [7]): > 10 µM | percent inhibition of intracellular bacterial growth at 1 µM [8]: 53.1% | MIC50 (Mycobacterium ulcerans): 8.21 µM (≈ 3.37 µg/mL) | Activity (Salmonella typhimurium [9]): > 10 µM | Activity [10]: 7.64% | inhibition of growth at 1 µM [11]: 81% | Activity [12]: 5.72% | viability at 24 h, 180 µM [13]: 68.1% | viability at 24 h, 60 µM [14]: 101% | inhibition of growth at 0.1 µM [15]: 26% | Activity [16]: 7.44% | Selectivity Index [17]: >346.2 | MCC at 4 h [18]: > 10 µM | Activity [19]: 6.97% | Ratio [20]: 5 | inhibition of growth at 10 µM [21]: 100% | Activity [22]: 7.62% | intracellular bacterial growth inhibition at 10 µM [23]: 74% | viability at 24 h, 120 µM [24]: 89.9%
